From ChEMBL document CHEMBL1268907, “Synthesis and evaluation of benzoxazole derivatives as 5-lipoxygenase inhibitors” (Bioorg Med Chem, 2010)
pIC50: −log10 of the molar value. Calls of active or inactive are those of the source. No cut-off for these calls is given here.

Assays:
[1] = biological target: T1, Polyunsaturated fatty acid 5-lipoxygenase (Mus musculus, UniProt P48999); assay: Inhibition of 5-lipoxygenase in BALB/c mouse BMMC assessed as LTC4 release after 20 mins by enzyme immunoassay
T1 sequence (P48999 whole entry): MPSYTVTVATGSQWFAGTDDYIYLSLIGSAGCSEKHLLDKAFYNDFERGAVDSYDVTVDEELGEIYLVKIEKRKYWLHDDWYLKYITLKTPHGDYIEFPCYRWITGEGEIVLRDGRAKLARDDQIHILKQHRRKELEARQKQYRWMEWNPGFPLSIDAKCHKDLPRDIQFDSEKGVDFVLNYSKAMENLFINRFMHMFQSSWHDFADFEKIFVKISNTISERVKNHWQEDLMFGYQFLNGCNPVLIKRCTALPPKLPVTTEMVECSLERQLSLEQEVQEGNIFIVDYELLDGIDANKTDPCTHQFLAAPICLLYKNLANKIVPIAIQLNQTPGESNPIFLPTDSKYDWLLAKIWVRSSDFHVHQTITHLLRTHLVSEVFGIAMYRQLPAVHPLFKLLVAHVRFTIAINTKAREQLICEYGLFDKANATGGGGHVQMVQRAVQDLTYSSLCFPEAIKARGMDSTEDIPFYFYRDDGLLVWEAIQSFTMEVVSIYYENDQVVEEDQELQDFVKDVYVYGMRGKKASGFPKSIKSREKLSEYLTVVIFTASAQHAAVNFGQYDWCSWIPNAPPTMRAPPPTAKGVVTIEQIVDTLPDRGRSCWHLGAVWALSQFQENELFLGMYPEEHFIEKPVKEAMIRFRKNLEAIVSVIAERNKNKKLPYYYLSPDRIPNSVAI
In short: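 Bone marrow mast cells from male Balb/c mice, cultured up to 4 weeks in enriched RPMI + 10% FBS + IL-3 (2 ng/mL); >98% purity by toluidine blue staining. Cells at 1×10^6/mL pre-incubated with compound in DMSO (final <0.5%) for 30 min at 37 °C, then stimulated with SCF 100 ng/mL for 20 min. Supernatant LTC4 measured by EIA in triplicate; % reduction calculated.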

Mus musculus [2] = assay: Antiasthamatic activity against ovalbumin-induced airway hyperresponsiveness mouse model assessed as reduction of bronchoalveolar lavage fluid IL-13 level at 30 mg/kg, po measured 48 hrs after ovalbumin challenge; assay type: functional, Lung
In short: (§1)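 OVA sensitization i.p. (20 µg OVA with 2 mg aluminum hydroxide in PBS pH 7.4, days 0 and 11), then airway challenge with 1% OVA aerosol for 20 min on days 19, 20, 21 and 25. Compound given orally at 30 mg/kg. BALF collected 48 h after last challenge by three 0.5 mL ice-cold PBS lavages and centrifuged. IL-4, IL-5 and IL-13 measured by mouse ELISA (detection limit 250 pg/mL). n = 5–6 per group, mean ± SEM.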

Mus musculus [3] = assay: Antiasthamatic activity against ovalbumin-induced airway hyperresponsiveness mouse model assessed as reduction of bronchoalveolar lavage fluid IL-5 level at 30 mg/kg, po measured 48 hrs after ovalbumin challenge; assay type: functional, Lung; in short: as §1
Mus musculus [4] = assay: Antiasthamatic activity against ovalbumin-induced airway hyperresponsiveness mouse model assessed as reduction of mononuclear cells infiltration at 30 mg/kg, po measured 48 hrs after ovalbumin challenge; assay type: functional, organism-based; design: dose 30 mg/kg
In short: (§2)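 Mice sensitized i.p. with OVA/alum on days 0 and 11 and challenged with 1% OVA aerosol on days 19–21 and 25. Oral dosing at 30 mg/kg. Lungs taken 48 h after last challenge, fixed 24 h in 10% neutral-buffered formalin, paraffin-embedded, cut at 4 µm and H&E stained. Peribronchial/perivascular infiltration scored 0–3 blind by two independent investigators.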

Mus musculus [5] = assay: Antiasthamatic activity against ovalbumin-induced airway hyperresponsiveness mouse model assessed as reduction of bronchoalveolar lavage fluid IL-4 level at 30 mg/kg, po measured 48 hrs after ovalbumin challenge; assay type: functional, Lung; in short: as §1
Mus musculus [6] = assay: Antiasthamatic activity against ovalbumin-induced airway hyperresponsiveness mouse model assessed as reduction of increase in penh value at 30 mg/kg, po administered 24 hrs after last ovalbumin challenge measured after 24 hrs by plethysmography; assay type: functional, organism-based; design: dose 30 mg/kg
In short: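 OVA/alum-sensitized mice (i.p., days 0 and 11) challenged with 1% OVA aerosol, given 30 mg/kg orally. 24 h after final aerosol, whole-body plethysmography was run: PBS aerosol, then methacholine 12.5, 25 and 50 mg/mL for 3 min each, with 5 min recording per step. Peak Penh at each dose expressed as % of basal PBS Penh.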

Mus musculus [7] = assay: Antiasthamatic activity against ovalbumin-induced airway hyperresponsiveness mouse model assessed as reduction of eosinophils infiltration at 30 mg/kg, po measured 48 hrs after ovalbumin challenge; assay type: functional, organism-based; design: dose 30 mg/kg; in short: as §2
Mus musculus [8] = assay: Antiasthamatic activity against ovalbumin-induced airway hyperresponsiveness mouse model assessed as reduction of plasma IgE level at 30 mg/kg, po measured 48 hrs after ovalbumin challenge (reference value: 41.82 +/- 10.57 ng/ml); assay type: functional

`COc1ccc2oc(Nc3ccccc3)nc2c1` was tested. Which pIC50 [1] did it give?
The pIC50 was 5.10.

Which results are given for `CCc1ccc(Nc2nc3cc(C)ccc3o2)cc1`?
Activity (Mus musculus [2]): 64.3 ng/mL; Activity (Mus musculus [3]): 116.92 ng/mL; Activity (Mus musculus [4]): Active; Activity (Mus musculus [5]): 198.34 ng/mL; Activity (Mus musculus [6]): Active; Activity (Mus musculus [7]): Active; Activity (Mus musculus [8]): 19.21 ng/mL; pIC50 [1]: 6.92

`CSc1ccc(Nc2nc3cc(C)ccc3o2)cc1` was tested. Which pIC50 [1] did it give?
The pIC50 was 5.14.

With `COc1ccc2oc(Nc3ccc(SC)cc3)nc2c1` as the molecule, how does the pIC50 [1] read?
Its pIC50 is 5.56.

How did the pIC50 [1] turn out when `COc1ccc2oc(Nc3cccc(Br)c3)nc2c1` was run?
The pIC50 was 5.69.

With `Cc1ccc2oc(Nc3ccccc3)nc2c1` as the molecule, how does the pIC50 [1] read?
The pIC50 was 5.34.

With `Clc1ccc2oc(Nc3ccccc3)nc2c1` as the molecule, how does the pIC50 [1] read?
Its pIC50 is 5.35.

`COc1cccc(Nc2nc3cc(C)ccc3o2)c1` was tested. Which pIC50 [1] did it give?
Its pIC50 is 5.17.

How did the Activity (Mus musculus [2]) turn out when `CCc1ccc(Nc2nc3cc(Cl)ccc3o2)cc1` was run?
The Activity was 71.91 ng/mL.

What about the Activity (Mus musculus [3]) of the same molecule?
Its Activity is 110.91 ng/mL.

And the Activity (Mus musculus [4])?
Its Activity is “Active”.

And the Activity (Mus musculus [5])?
Its Activity is 163.49 ng/mL.

What about the Activity (Mus musculus [6]) of the same molecule?
The Activity was “Active”.

What about the Activity (Mus musculus [7]) of the same molecule?
Its Activity is “Active”.

And the Activity (Mus musculus [8])?
Its Activity is 25.44 ng/mL.

With `COc1ccc2oc(Nc3ccc(C(C)C)cc3)nc2c1` as the molecule, how does the pIC50 [1] read?
The pIC50 was 5.58.

`CCc1ccccc1Nc1nc2cc(C)ccc2o1` was tested. Which pIC50 [1] did it give?
Its pIC50 is 5.25.
